The record followed here is the array DNA melting data of Ke et al. (doi:10.1101/2024.01.08.574731).

Series [1] in a line: melting temperature; fluorescence melt of hairpins on a sequencing array, two-state fit, raised by 9.35 °C to match UV melts. The conditions noted are these: sodium 0.088 M. In short, it runs like this:
(§1)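 Hairpins were imaged by Cy3 fluorescence on a sequenced MiSeq flow cell with annealed Cy3 and quencher oligos, in 50 mM Na-HEPES pH 8.0, 25 mM NaCl, in 2.5 °C steps up to 60 °C. Bootstrapped two-state fits of normalised signals gave melting temperature and folding enthalpy. Four replicates were combined by inverse variance, and fitted temperatures were raised by 9.35 °C to match UV melts.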

Series [2] in a line: folding enthalpy; higher = less favourable; fluorescence melt of hairpins on a sequencing array, two-state fit. The conditions noted are these: sodium 0.088 M. In short, it runs like this: as §1

With GATCCAATTATGGATC ((((((....)))))), the Tm in series [1] amounted to 50.4 °C. Further, the folding enthalpy in series [2] is -36.5 kcal/mol.
Take GATCCAATTGTGGATC ((((((....)))))): the Tm in series [1] turned out to be 49.6 °C. The folding enthalpy in series [2] is -32.7 kcal/mol.
For GATCCACCAATGGATC ((((((....)))))) the same measures were 48.5 °C and -36.4 kcal/mol.
Turning to GATCCACCATGGATC ((((((...)))))), the Tm in series [1] is 49.7 °C. In series [2], the folding enthalpy was -37.4 kcal/mol.
For the sequence GATCCACGCGTGGATC ((((((....)))))), the Tm in series [1] was determined as 64.4 °C. Moreover, in series [2], the folding enthalpy was -49.9 kcal/mol.
Turning to GATCCACGCTTGGATC ((((((....)))))), the Tm in series [1] came out at 52.5 °C. Also, the folding enthalpy in series [2] was -38.4 kcal/mol.
As for GATCCACGGTTGGATC ((((((....)))))), in series [1], the Tm is 48.9 °C. The folding enthalpy in series [2] was -37.7 kcal/mol.
For GATCCACGTATGGATC ((((((....)))))) the same measures were 51.6 °C and -31.8 kcal/mol.
For GATCCAGACTTGGATC ((((((....)))))) the same measures were 56.1 °C and -35 kcal/mol.
For GATCCAGCACTGGATC ((((((....)))))) the same measures were 56 °C and -37.6 kcal/mol.
On to GATCCAGCATGGATC ((((((...)))))), for which the Tm in series [1] is 61.1 °C. Also, the folding enthalpy in series [2] was -45.4 kcal/mol.
With GATCCAGCCTGGATC ((((((...)))))), in series [1], the Tm came to 52.2 °C. Moreover, the folding enthalpy in series [2] is -34 kcal/mol.
For GATCCAGCCTTGGATC ((((((....)))))), in that order: 53.5 °C and -37.2 kcal/mol.
For GATCCAGCTTTGGATC ((((((....)))))) the same measures were 51.5 °C and -32.1 kcal/mol.
For GATCCAGGAAACTGGACC (.(((((....))))).) the same measures were 39.1 °C and -15.9 kcal/mol.
With GATCCAGGAAACTGGATC (((((((....))))))), the Tm in series [1] amounted to 60.9 °C. For the same sequence, the folding enthalpy in series [2] is -38.1 kcal/mol.
With GATCCAGGAGTGGATC ((((((....)))))), the Tm in series [1] came to 52.5 °C. Besides, in series [2], the folding enthalpy is -36.7 kcal/mol.
In the case of GATCCAGGATTGGATC ((((((....)))))), the Tm in series [1] was determined as 55.1 °C. Moreover, the folding enthalpy in series [2] was -39.9 kcal/mol.
For GATCCAGGCTGGATC ((((((...)))))), in that order: 53 °C and -46.7 kcal/mol.
On to GATCCAGGGGTGGATC ((((((....)))))), for which, in series [1], the Tm was determined as 50.4 °C. Further, in series [2], the folding enthalpy is -28.1 kcal/mol.
Turning to GATCCAGTAGTGGATC ((((((....)))))), the Tm in series [1] was found to be 54.2 °C. Besides, the folding enthalpy in series [2] is -32 kcal/mol.
For GATCCAGTATTGGATC ((((((....)))))) the same measures were 57.4 °C and -41.8 kcal/mol.
For GATCCAGTGGTGGATC ((((((....)))))), in that order: 50.4 °C and -34.6 kcal/mol.
For GATCCATAAATGGATC ((((((....)))))), in that order: 50.3 °C and -47.5 kcal/mol.
On to GATCCATACCTGGATC ((((((....)))))), for which the Tm in series [1] worked out at 52.1 °C. The folding enthalpy in series [2] was -36.8 kcal/mol.
Turning to GATCCATATATGGATC ((((((....)))))), the Tm in series [1] came out at 55 °C. Moreover, the folding enthalpy in series [2] is -44.1 kcal/mol.
Turning to GATCCATATTTGGATC ((((((....)))))), the Tm in series [1] is 53.6 °C. The folding enthalpy in series [2] is -36.9 kcal/mol.
On to GATCCATCACTGGATC ((((((....)))))), for which, in series [1], the Tm is 50.2 °C. Also, in series [2], the folding enthalpy was -35.6 kcal/mol.
For GATCCATCAGTGGATC ((((((....)))))), the Tm in series [1] was 51.6 °C. The folding enthalpy in series [2] was -34.9 kcal/mol.
On to GATCCATCGATGGATC ((((((....)))))), for which the Tm in series [1] was determined as 55.2 °C. Besides, the folding enthalpy in series [2] was -47.8 kcal/mol.
As to GATCCATCTCTGGATC ((((((....)))))), in series [1], the Tm turned out to be 50.4 °C. Also, the folding enthalpy in series [2] was -39.6 kcal/mol.
As to GATCCATGAATGGATC ((((((....)))))), the Tm in series [1] was found to be 53.3 °C. In addition, the folding enthalpy in series [2] is -45.1 kcal/mol.
For GATCCATGCATGGATC ((((((....)))))), in that order: 58.8 °C and -42.5 kcal/mol.
GATCCATTATTGGATC ((((((....)))))): in series [1], the Tm was 52.7 °C. Besides, the folding enthalpy in series [2] was -37.1 kcal/mol.
For GATCCATTGCTGGATC ((((((....)))))), in that order: 50.8 °C and -36.6 kcal/mol.
For GATCCATTTTGGATC ((((((...)))))) the same measures were 53.6 °C and -33.5 kcal/mol.
For GATCCCAAAGGGATC ((((((...)))))) the same measures were 65.5 °C and -35.4 kcal/mol.
For GATCCCAAAGGGGATC ((((((....)))))), the Tm in series [1] came to 57.3 °C. In addition, in series [2], the folding enthalpy was -31.7 kcal/mol.
Regarding GATCCCAAATGGGATC ((((((....)))))), the Tm in series [1] worked out at 57.7 °C. The folding enthalpy in series [2] is -36.4 kcal/mol.
For GATCCCAACAGGGATC ((((((....)))))), in that order: 62.4 °C and -36 kcal/mol.
As to GATCCCAACTGGGATC ((((((....)))))), in series [1], the Tm was 63.4 °C. The folding enthalpy in series [2] is -39.5 kcal/mol.
Take GATCCCAAGAGGGATC ((((((....)))))): in series [1], the Tm was 60.8 °C. Further, the folding enthalpy in series [2] was -33.9 kcal/mol.
For GATCCCAAGCGGGATC ((((((....)))))), in that order: 60.6 °C and -32.5 kcal/mol.
For GATCCCAATGGGGATC ((((((....)))))), in that order: 60.7 °C and -33.2 kcal/mol.
In the case of GATCCCACCAGGGATC ((((((....)))))), the Tm in series [1] was found to be 61.4 °C. Also, the folding enthalpy in series [2] was -41.8 kcal/mol.
In the case of GATCCCACCGGGATC ((((((...)))))), the Tm in series [1] amounted to 66.7 °C. The folding enthalpy in series [2] is -28.9 kcal/mol.
For GATCCCACGCGGGATC ((((((....)))))) the same measures were 63.3 °C and -30.7 kcal/mol.
As for GATCCCACGGGGGATC ((((((....)))))), in series [1], the Tm is 61.3 °C. Also, the folding enthalpy in series [2] was -35.8 kcal/mol.
Take GATCCCAGAAGGGATC ((((((....)))))): the Tm in series [1] was found to be 60.4 °C. For the same sequence, the folding enthalpy in series [2] is -34.7 kcal/mol.
Regarding GATCCCAGATGGGATC ((((((....)))))), the Tm in series [1] came out at 57.6 °C. Also, the folding enthalpy in series [2] is -34.1 kcal/mol.
As to GATCCCATATGGGATC ((((((....)))))), the Tm in series [1] was 61.8 °C. The folding enthalpy in series [2] was -35.3 kcal/mol.
For GATCCCATGAGGGATC ((((((....)))))), in that order: 61.4 °C and -30.3 kcal/mol.
Consider GATCCCATGGGGATC ((((((...)))))), for which, in series [1], the Tm came to 65.8 °C. The folding enthalpy in series [2] was -33.2 kcal/mol.
Regarding GATCCCCAAAGGGATC ((((((....)))))), the Tm in series [1] worked out at 59.7 °C. Besides, the folding enthalpy in series [2] is -33.5 kcal/mol.
With GATCCCCACCGGGATC ((((((....)))))), the Tm in series [1] worked out at 57.3 °C. In addition, the folding enthalpy in series [2] was -34.7 kcal/mol.
For the sequence GATCCCCATGGGATC ((((((...)))))), the Tm in series [1] was 63 °C. In addition, the folding enthalpy in series [2] was -37.5 kcal/mol.
Take GATCCCCCACGGGATC ((((((....)))))): in series [1], the Tm worked out at 58.1 °C. Moreover, in series [2], the folding enthalpy is -35.6 kcal/mol.
For GATCCCCCCAGGGATC ((((((....)))))) the same measures were 63.3 °C and -38.1 kcal/mol.
For GATCCCCCCTGGGATC ((((((....)))))), in that order: 58.4 °C and -39.1 kcal/mol.
For GATCCCCCGAAAGGGATC (((..(((....)))))), in that order: 52.4 °C and -30.7 kcal/mol.
Take GATCCCCCTCGGGATC ((((((....)))))): the Tm in series [1] is 58.2 °C. Further, the folding enthalpy in series [2] is -34 kcal/mol.
For GATCCCCGAAGGGATC ((((((....)))))) the same measures were 57.1 °C and -15.6 kcal/mol.
For GATCCCCGCAGGGATC ((((((....)))))) the same measures were 62.8 °C and -18.1 kcal/mol.
As for GATCCCCGTAGGGATC ((((((....)))))), the Tm in series [1] turned out to be 61.9 °C. Also, the folding enthalpy in series [2] was -20.6 kcal/mol.
For GATCCCCGTTGGGATC ((((((....)))))) the same measures were 62.2 °C and -32.3 kcal/mol.
As for GATCCCCTCCGGGATC ((((((....)))))), the Tm in series [1] was found to be 58.4 °C. Moreover, in series [2], the folding enthalpy was -36 kcal/mol.
For the sequence GATCCCCTCGGGGATC ((((((....)))))), in series [1], the Tm amounted to 67.6 °C. Also, the folding enthalpy in series [2] was -32.5 kcal/mol.
Turning to GATCCCCTGCGGGATC ((((((....)))))), in series [1], the Tm came to 58.2 °C. The folding enthalpy in series [2] is -33.6 kcal/mol.
For GATCCCCTGGGGATC ((((((...)))))) the same measures were 64.8 °C and -32.8 kcal/mol.
Take GATCCCGAAAGGGAGATC ((((((....)))..))): in series [1], the Tm was determined as 50.5 °C. The folding enthalpy in series [2] was -20.6 kcal/mol.
GATCCCGAAAGGGCATC ((((((....))).))): in series [1], the Tm turned out to be 42.1 °C. Moreover, in series [2], the folding enthalpy was -17 kcal/mol.
For GATCCCGAAAGGGGCATC ((((((....)))..))), in that order: 35.6 °C and -11.6 kcal/mol.
In the case of GATCCCGACCGGGATC ((((((....)))))), the Tm in series [1] came out at 66.5 °C. Besides, the folding enthalpy in series [2] is -37.5 kcal/mol.
With GATCCCGAGGGGATC ((((((...)))))), the Tm in series [1] was 62.6 °C. For the same sequence, the folding enthalpy in series [2] is -42.5 kcal/mol.
For GATCCCGAGGGGGATC ((((((....)))))), in that order: 59.7 °C and -35.3 kcal/mol.
For GATCCCGATGGGGATC ((((((....)))))), in that order: 63.3 °C and -34.8 kcal/mol.
